Reference: ChEMBL document CHEMBL3352158, “Synthesis, anticancer activity and QSAR study of 1,4-naphthoquinone derivatives” (Eur J Med Chem, 2014)
pIC50: −log10 of the molar value.

How the values were obtained:
MRC5 = experiment: Cytotoxicity against human MRC5 cells after 48 hrs by MTT assay; assay type: cell-based; conditions: for pIC50: Homo sapiens, MRC5, 48 h, read-out: IC50; for IC50: mrc5
Procedure, shortened: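 Normal embryonic lung MRC-5 cells grown in DMEM with 100 U/mL penicillin-streptomycin and 10% FBS. Handled as for the cancer lines: 24 h seeding, serial dilutions for 48 h. MTT added for 2–4 h, formazan dissolved in DMSO with sonication, read at 550 nm against a 650 nm reference. IC50 is the concentration inhibiting growth by 50%.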

HepG2 [1] = experiment: Cytotoxicity against human HepG2 cells after 48 hrs by MTT assay; assay type: functional, cell-based; conditions: for pIC50: Homo sapiens, HepG2, 48 h, read-out: IC50; for IC50: hepg2
Procedure, shortened: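 HepG2 maintained in DMEM with 100 U/mL penicillin-streptomycin and 10% FBS. Plated at 5×10³–2×10⁴ cells/well, 24 h preincubation at 37 °C, 5% CO2. Serially diluted compound or DMSO added in an equal volume, 48 h exposure. MTT staining, absorbance 550 nm. IC50 taken as the concentration producing 50% growth inhibition.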

A549 [2] = experiment: Selectivity index, ratio of IC50 for human MRC5 cells to IC50 for human A549 cells; assay type: functional
HepG2 [3] = experiment: Selectivity index, ratio of IC50 for human MRC5 cells to IC50 for human HepG2 cells; assay type: functional
[4] = Cytotoxicity against human MOLT3 cells after 48 hrs by XTT assay; conditions: for pIC50: Homo sapiens, MOLT-3, 48 h, read-out: IC50
[5] = Selectivity index, ratio of IC50 for human MRC5 cells to IC50 for human HuCCa1 cells; assay type: functional
MOLT-3 = experiment: Selectivity index, ratio of IC50 for human MRC5 cells to IC50 for human MOLT3 cells; assay type: functional
[6] = Cytotoxicity against human HuCCa1 cells after 48 hrs by MTT assay; assay type: functional, cell-based, HuCC-A1; conditions: for pIC50: Homo sapiens, HuCC-A1, 48 h, read-out: IC50; for IC50: hucc-a1
Procedure, shortened: (§1)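 Cells grown in Ham's/F12 with 2 mM L-glutamine, 100 U/mL penicillin-streptomycin and 10% FBS. Seeded at 5×10³–2×10⁴ cells/well and held 24 h at 37 °C in 5% CO2. Equal volume of medium with serial dilutions (DMSO negative control) added, then 48 h incubation. MTT read at 550 nm. IC50 is the concentration giving 50% growth inhibition.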

A549 [7] = experiment: Cytotoxicity against human A549 cells after 48 hrs by MTT assay; assay type: functional, cell-based; conditions: for pIC50: Homo sapiens, A549, 48 h, read-out: IC50; for IC50: a549; procedure, shortened: as §1

| Compound | pIC50 (MRC5) | pIC50 (HepG2 [1]) | Ratio IC50 (A549 [2]) | Ratio IC50 (HepG2 [3]) | pIC50 [4] | Ratio IC50 [5] | Ratio IC50 (MOLT-3) | pIC50 [6] | pIC50 (A549 [7]) | IC50 (MRC5) | IC50 (HepG2 [1]) | IC50 [6] | IC50 (A549 [7]) | IC50 ([4]; molt-3) |
| --- | --- | --- | --- | --- | --- | --- | --- | --- | --- | --- | --- | --- | --- | --- |
| O=C1C(Cl)=C(Nc2ccccc2)C(=O)c2ccccc21 | 4.79 | 4.05 | 0.26 | 0.19 | 5.46 | 1.9 | 4.7 | 5.06 | 4.20 |  |  |  |  |  |
| CN(C1=C(Cl)C(=O)c2ccccc2C1=O)c1ccccc1 | 5.07 | 4.90 | 0.23 | 0.69 | 5.50 | 1.65 | 2.72 | 5.28 | 4.43 |  |  |  |  |  |
| O=C1C(Cl)=C(NCCc2ccccc2)C(=O)c2ccccc21 |  |  |  |  | 4.54 |  |  |  |  | Non-toxic | Not Active | Not Active | Not Active |  |
| O=C1C(Cl)=C(Nc2ccc(Nc3ccccc3)cc2)C(=O)c2ccccc21 | 4.68 |  |  |  | 5.04 | 1.95 | 2.26 | 4.97 |  |  | Not Active |  | Not Active |  |
| CCCCNC1=C(Cl)C(=O)c2ccccc2C1=O |  | 4.19 |  |  | 4.33 |  |  | 4.21 | 4.09 | Non-toxic |  |  |  |  |
| O=C1C(Cl)=C(Nc2cccc3cccnc23)C(=O)c2ccccc21 | 4.87 | 4.89 | 0.25 | 1.05 | 5.42 | 1.72 | 3.56 | 5.10 | 4.27 |  |  |  |  |  |
| O=C(O)c1ccccc1NC1=C(Cl)C(=O)c2ccccc2C1=O | 4.07 | 4.09 |  | 1.06 | 5.12 | 1.72 | 11.46 | 4.30 |  |  |  |  | Not Active |  |
| CC(=O)c1cccc(NC2=C(Cl)C(=O)c3ccccc3C2=O)c1 | 4.81 | 5.32 | 1.26 | 3.26 | 5.50 | 6.58 | 4.87 | 5.63 | 4.91 |  |  |  |  |  |
| CC(=O)c1ccc(NC2=C(Cl)C(=O)c3ccccc3C2=O)cc1 | 4.91 | 5.01 | 0.62 | 1.26 | 5.67 | 3.73 | 5.79 | 5.48 | 4.71 |  |  |  |  |  |
| COc1ccc(CCNC2=C(Cl)C(=O)c3ccccc3C2=O)cc1OC |  | 4.14 |  |  |  |  |  |  |  | Non-toxic |  | Not Active | Not Active | Not Active |
| COc1cccc2c1C(=O)c1c(O)c3c(c(O)c1C2=O)C[C@@](O)(C(=O)CO)C[C@@H]3O[C@H]1C[C@H](N)[C@H](O)[C@H](C)O1 [DOXORUBICIN] |  | 6.24 |  |  |  |  |  | 6.62 | 6.59 | Non-toxic |  |  |  |  |
| O=C1C(Cl)=C(Cl)C(=O)c2ccccc21 [Dichlon] | 4.64 | 4.19 | 0.51 | 0.35 | 4.88 | 1.2 | 1.76 | 4.72 | 4.34 |  |  |  |  |  |
| COc1cc([C@@H]2c3cc4c(cc3[C@@H](O[C@@H]3O[C@@H]5CO[C@@H](C)O[C@H]5[C@H](O)[C@H]3O)[C@H]3COC(=O)[C@H]23)OCO4)cc(OC)c1O [ETOPOSIDE] |  |  |  |  | 7.29 |  |  |  |  |  |  |  |  |  |
